Assay results reported in article PMC3319156 (Journal of Medicinal Chemistry, 2011).
Values belong to the molecule of their own block, whether it stands above or below them.

What was measured:
Tyr705 of Stat3 [1] = target: T1, Tyr705 of Stat3 (Homo sapiens, UniProt P40763); assay: Inhibition of constitutive Stat3 Tyr705 phosphorylation in MDA-MB-468 cells; type: cell-based
How it was run: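 MDA-MB-468 cells (4 × 10^5/well) were grown overnight in DMEM with 10% FCS. Prodrug was given from a 10 mM DMSO stock prepared fresh, for 2 h, or over a time course. After ice-cold PBS washes, cells were lysed (Hepes pH 7.4, Triton X-100, NaF, vanadate, protease inhibitors). 12 µg protein went on 8% SDS-PAGE/PVDF with 5% BSA block. Blots were probed for pStat3 Y705 by ECL, stripped at 50°C, and reprobed for total Stat3.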

Tyr705 of Stat3 [2] = target: T1, Tyr705 of Stat3; conditions: MDA-MB-468; cited from earlier work
Stat3 [3] = target: T2, Stat3 (Homo sapiens, UniProt P40763); assay: IL-6-stimulated Stat3 phosphorylation in A375 melanoma cells; type: cell-based; conditions: A375, 1.5 hour exposure then IL-6
How it was run: (§1)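 Hey, MeWo and A375 cells were seeded at 3 × 10^5 cells/well in RPMI1640 and cultured overnight, with a media change. Cells then received increasing test compound concentrations for 2 h. IL-6 at 10 ng/mL was present for the last 30 min. Lysates were blotted for pStat3 Y705 and total Stat3 as in the constitutive assay.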

MDA-MB-468 cells = assay: Cytotoxicity to MDA-MB-468 cells, MTT assay; type: cell-based; conditions: MDA-MB-468, treated daily for three days
How it was run: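 MDA-MB-468 cells in DMEM with 10% FBS were plated at 1500 cells/well in triplicate, and the medium was changed the next day. Prodrug was dissolved fresh in ethanol to a 10 mM stock, diluted, and added. Further doses went into the same medium at 24 and 48 h, with final ethanol below 1%. Viability was read by MTT.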

Tyr701 of Stat1 = target: T3, Tyr701 of Stat1 (Homo sapiens, UniProt P42224); assay: IFNγ-stimulated Stat1 Tyr701 phosphorylation in MDA-MB-468 cells; type: cell-based; conditions: MDA-MB-468, 1.5 h then 30 min IFNγ
T3 sequence (P42224 1-750): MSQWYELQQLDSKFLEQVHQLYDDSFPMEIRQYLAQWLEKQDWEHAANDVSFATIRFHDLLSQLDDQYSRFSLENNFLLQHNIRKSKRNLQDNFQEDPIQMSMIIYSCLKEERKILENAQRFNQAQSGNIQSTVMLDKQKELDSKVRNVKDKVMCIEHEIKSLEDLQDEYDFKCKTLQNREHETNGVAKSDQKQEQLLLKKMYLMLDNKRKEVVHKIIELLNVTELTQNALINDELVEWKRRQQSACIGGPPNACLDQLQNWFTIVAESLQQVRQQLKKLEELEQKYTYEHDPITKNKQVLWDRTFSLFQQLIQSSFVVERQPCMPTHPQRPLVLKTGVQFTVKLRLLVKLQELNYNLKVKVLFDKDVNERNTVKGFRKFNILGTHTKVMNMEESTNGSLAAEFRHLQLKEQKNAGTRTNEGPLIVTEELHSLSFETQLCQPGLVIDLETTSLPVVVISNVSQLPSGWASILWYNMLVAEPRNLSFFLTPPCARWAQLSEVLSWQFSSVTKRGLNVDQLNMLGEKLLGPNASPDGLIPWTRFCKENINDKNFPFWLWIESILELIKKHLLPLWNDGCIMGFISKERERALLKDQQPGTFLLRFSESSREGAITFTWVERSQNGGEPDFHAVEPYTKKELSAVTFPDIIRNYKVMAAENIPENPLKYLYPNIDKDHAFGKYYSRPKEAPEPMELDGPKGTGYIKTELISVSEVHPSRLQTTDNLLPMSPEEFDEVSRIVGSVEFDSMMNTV
How it was run: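 MDA-MB-468 cells were prepared as for the Stat3 assay (plated overnight in DMEM/10% FCS) and exposed to increasing test compound concentrations for 1.5 h. Interferon γ was then added at 25 ng/mL for 30 min. Lysates were run on PAGE, blotted to PVDF, and probed for pTyr701 Stat1 and total Stat1 with chemiluminescent detection.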

Stat3 [4] = target: T2, Stat3; assay: Constitutive Stat3 phosphorylation in SKOV3ip ovarian cancer cells; type: cell-based
How it was run: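 SKOV3-ip cells were seeded at 3 × 10^5 cells/well in McCoy's 5A medium and handled as for MDA-MB-468. Prodrug was added from a 10 mM DMSO stock made just before use, for 2 h. Cells were lysed in Hepes pH 7.4/Triton X-100 buffer with phosphatase and protease inhibitors. 12 µg protein was run on 8% SDS-PAGE, blotted for pStat3 Y705 by ECL, then stripped and reprobed for total Stat3.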

cyclin D1 [5] = assay: Expression of cyclin D1 in HCC-827 cells; type: cell-based; conditions: HCC-827, 5 µM
Bcl-xL = assay: Expression of downstream gene Bcl-xL in MDA-MB-468 cells; type: cell-based; conditions: MDA-MB-468, 5 µM
Ser473 of Akt [6] = assay: Akt Ser473 phosphorylation in MDA-MB-468 cells; type: cell-based
survivin [7] = assay: Expression of survivin in MDA-MB-468 cells; type: cell-based; conditions: MDA-MB-468 breast line, data not shown
cyclin D1 [8] = assay: Expression of downstream gene cyclin D1 in MDA-MB-468 cells; type: cell-based; conditions: MDA-MB-468, 5 µM
survivin [9] = assay: Expression of survivin in HCC-827 cells; type: cell-based; conditions: HCC-827 lung line, 5 µM
p38 MAPK = p38 MAPK phosphorylation in HCC-827 NSCLC cells; type: cell-based
Stat3 [10] = target: T2, Stat3; assay: EGF-stimulated Stat3 phosphorylation in MDA-MB-468 cells; type: cell-based; conditions: MDA-MB-468, 5 µM, 1.5 h then EGF 30 min
H528 = assay: Growth inhibition of H528 NSCLC cells; type: cell-based; conditions: H528, 5–10 µM, data not shown
Tyr694 of Stat5 = assay: Stat5 Tyr694 phosphorylation in MDA-MB-468 cells; type: cell-based
Stat3 [11] = target: T2, Stat3; assay: IL-6-stimulated Stat3 phosphorylation in MeWo melanoma cells; type: cell-based; conditions: 1.5 hour exposure then IL-6
How it was run: as §1

Stat3 [12] = target: T2, Stat3; assay: Stat3 phosphorylation in HCC-827 non-small-cell lung cancer cells; type: cell-based; conditions: HCC-827, 5 µM
pTyr705 Stat3 = pTyr705 Stat3 (Homo sapiens, UniProt P40763); type: cell-based; conditions: MDA-MB-468, 5 µM, 2 h
How it was run: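 MDA-MB-468 cells on slides were given DMSO or 5 µM test compound for 2 h. Cells were fixed in 4% paraformaldehyde, permeabilized with 0.5% Triton X-100 and blocked with 3% BSA. Staining used anti-pTyr705 Stat3 and an Alexa Fluor 594 secondary. Confocal imaging used identical microscope settings throughout.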

[13] = tested on: Tyr861 of the focal adhesion kinase (FAK); assay: Constitutive FAK Tyr861 phosphorylation in MDA-MB-468 cells; type: cell-based
How it was run: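 Constitutive signal, no stimulus: MDA-MB-468 cells were plated overnight in DMEM/10% FCS and given test compound from a 10 mM DMSO stock for 2 h. Cells were lysed in Hepes pH 7.4 detergent buffer with phosphatase and protease inhibitors. Protein was separated by SDS-PAGE, blotted to PVDF, blocked with 5% BSA, and probed for pTyr861 FAK and total FAK.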

Stat3 [14] = target: T2, Stat3; assay: IL-6-stimulated Stat3 phosphorylation in HEY ovarian cancer cells; type: cell-based; conditions: 1.5 hour exposure then IL-6
How it was run: as §1

Ser473 of Akt [15] = assay: Akt Ser473 phosphorylation in HCC-827 NSCLC cells; type: cell-based
[16] = MDA-MB-468, 2 h treatment, western blot
[17] = MDA-MB-468, single dose of 5 µM
[18] = MDA-MB-468, 5 µM, 1.5 h then EGF 30 min
[19] = MDA-MB-468, 25 µM, two hour treatment

T1 sequence (P40763 whole entry): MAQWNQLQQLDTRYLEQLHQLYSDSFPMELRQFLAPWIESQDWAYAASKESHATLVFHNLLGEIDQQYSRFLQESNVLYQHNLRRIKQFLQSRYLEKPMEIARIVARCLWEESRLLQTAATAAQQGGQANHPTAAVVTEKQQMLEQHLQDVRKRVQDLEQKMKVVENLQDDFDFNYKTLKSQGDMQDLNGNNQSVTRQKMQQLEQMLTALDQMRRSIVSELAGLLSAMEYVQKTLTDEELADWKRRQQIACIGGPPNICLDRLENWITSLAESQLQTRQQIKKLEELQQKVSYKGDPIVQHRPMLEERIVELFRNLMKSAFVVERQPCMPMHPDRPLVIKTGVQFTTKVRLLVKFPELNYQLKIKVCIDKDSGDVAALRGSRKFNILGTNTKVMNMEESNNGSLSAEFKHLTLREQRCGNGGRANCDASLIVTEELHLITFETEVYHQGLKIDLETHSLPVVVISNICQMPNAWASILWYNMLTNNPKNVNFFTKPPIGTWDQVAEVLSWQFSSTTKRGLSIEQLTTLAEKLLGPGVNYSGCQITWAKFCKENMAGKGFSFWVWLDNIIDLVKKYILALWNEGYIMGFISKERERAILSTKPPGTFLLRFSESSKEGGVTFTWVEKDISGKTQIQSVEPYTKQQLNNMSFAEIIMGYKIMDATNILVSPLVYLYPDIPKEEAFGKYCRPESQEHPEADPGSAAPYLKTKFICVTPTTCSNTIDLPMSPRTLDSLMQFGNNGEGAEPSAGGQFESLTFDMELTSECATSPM
T2 sequence (P40763 whole entry): as above
pTyr705 Stat3, sequence (P40763 whole entry): as above

SMILES: CC(C)(C)C(=O)OCOP(=O)(OCOC(=O)C(C)(C)C)C(F)(F)c1ccc(/C=C/C(=O)N[C@H]2CCc3cccc4c3N(C2=O)[C@H](C(=O)N[C@@H](CCC(N)=O)C(=O)NCc2ccccc2)C4)cc1 [compound 3]
effect on level of pStat3 (Tyr705 of Stat3 [1]; MDA-MB-468, 2 h, increasing concentrations): reduced the level of pStat3 in a dose-dependent manner | concentration that completely inhibited constitutive phosphorylation of Stat3 Tyr705 (Tyr705 of Stat3 [2]): 10 µM

IL-6-induced pStat3 formation (Stat3 [3]): inhibited pStat3 formation | concentration of complete inhibition of Stat1 phosphorylation (Tyr701 of Stat1): 5 µM | concentration at which pStat3 was completely inhibited (Tyr705 of Stat3 [1]; [16]): 0.5 µM | concentration with noticeable inhibition of pStat3 (Tyr705 of Stat3 [1]; [16]): 0.1 µM | time at which pStat3 formation was completely inhibited (Tyr705 of Stat3 [1]; [17]): 30 min | time for which complete inhibition of pStat3 was sustained (Tyr705 of Stat3 [1]; [17]): 4 h | concentration at which constitutively activated Stat3 was completely inhibited (Stat3 [4]): 1 µM | increase in Stat3 phosphorylation induced by EGF (Stat3 [10]): completely inhibited | IL-6-induced pStat3 formation (Stat3 [11]): inhibited pStat3 formation | duration of pStat3 inhibition (Stat3 [12]): at least 4 h | pStat3 level at 24 h (Stat3 [12]; 24 h): had not returned to pretreatment levels | pStat3 nuclear localization (pTyr705 Stat3): abrogated nuclear localization | IL-6-induced pStat3 formation (Stat3 [14]): inhibited pStat3 formation
SMILES: C/C(=C\C(=O)N[C@H]1CCc2cccc3c2N(C1=O)[C@H](C(=O)N[C@H](C)CCC(N)=O)C3)c1ccc(C(F)(F)P(=O)(OCOC(=O)C(C)(C)C)OCOC(=O)C(C)(C)C)cc1 [compound 34, βMF2Pm(POM2)Cinn-Haic-Apa]
survival curves with daily dosing compared with single dose (MDA-MB-468 cells): little change in the survival curves | expression of cyclin D1 (cyclin D1 [5]): not inhibited | expression of Bcl-xL (Bcl-xL): No inhibition | Akt Ser473 phosphorylation (Ser473 of Akt [6]; [18]): do not inhibit Akt phosphorylation | Akt phosphorylation at high concentration (Ser473 of Akt [6]; [19]): inhibited phosphorylation | expression of survivin (survivin [7]): reduced | expression of cyclin D1 (cyclin D1 [8]): No inhibition | expression of survivin (survivin [9]): reduced | phosphorylation of p38 MAPK (p38 MAPK): no effect | inhibition (H528): < 20% | Stat5 phosphorylation (Tyr694 of Stat5; [18]): not inhibited | Stat5 phosphorylation at high concentration (Tyr694 of Stat5; [19]): inhibited phosphorylation | FAK phosphorylation at high concentration [13, 19]: inhibited phosphorylation | FAK Tyr861 phosphorylation ([13]; MDA-MB-468, 2 h treatment): no reduction of Tyr861 phosphorylation | phosphorylation of Ser473 of Akt (Ser473 of Akt [15]): no effect
